Test: Toxicity liver stage against HepG2, at 10uM
Assay type: cell-based
Set-up: test concentration 10 uM, cell line HepG2-A16-CD81EGFP
Conditions: human, HepG2-A16-CD81EGFP cells; read-out: INHIBITION
Outline: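 Uninfected HepG2-A16-CD81EGFP cells, 3 × 10^3 per well, 1536-well, plated on prespotted compound at 10 μM final, parasite-free screening media added to match infected plates; puromycin 10 μM positive, DMSO 0.5% negative; run in parallel with 48 h PbLuc assay at 37 °C, 5% CO2; viability by CellTiter-Glo luminescence, normalized to controls.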

| SMILES | cytotoxicity at 10 µM |
| --- | --- |
| Fc1ccc(OCc2nnc([C@H]3CCN(Cc4cccnc4)C3)o2)cc1 | -5.72% |
| N#Cc1ccc(CN2C[C@@H]3OCC(=O)N(CC(N)=O)[C@@H]3C2)cc1 | -1.51% |
| COc1ccc(-c2nc(C#N)c(N(C)C)o2)cc1S(=O)(=O)N1CCCC1 | -0.773% |
| COc1ccccc1CNc1ccc2nncn2n1 | 10.4% |
| CCc1cc(=O)[nH]c(SCc2ccccn2)n1 | -0.543% |
| CCSc1nnc(N2CCN(c3ccccc3)CC2)s1 | -6.67% |
| O=C(C[C@@H]1COC[C@H]2CN(Cc3ccsc3)C[C@@H]12)N1CCCC1 | 1.64% |
| C[C@@H]1C[C@H]2CN(C(=O)C3=CCCCC3)C[C@H]2O1 | 7.18% |
| CCOC1CC2(CCN(C(C)=O)CC2)c2cc(F)ccc21 (stereo not drawn) | -143% |
| CCS(=O)(=O)N1CCOC2(COCCN(c3nccs3)C2)C1 (stereo not drawn) | 7.4% |
| COCC1c2nnn(CC3CC3)c2CCN1C(=O)c1cnccn1 (stereo not drawn) | -140% |
| Cc1nc(-c2ccccc2F)sc1C(=O)N1CCN(C)CC1 | 21% |
| CSc1[nH]nc(NC(=O)c2cccnc2)c1C#N | -4.87% |
| Cc1nn(C)c2c(NCc3cccnc3)nc(C(C)C)nc12 | 10.5% |
| CCn1cc(S(=O)(=O)Nc2nc3c(s2)CCCC3)cn1 | 6.33% |
| COc1cc(NCc2ccncc2)c(-c2nn[nH]n2)cc1OC | 7.91% |
| CCn1ccc(NC(=O)CN2C(=O)CC(C)(C)c3ccccc32)n1 | -5.01% |
| CC(NC(=O)c1ccoc1)C(=O)N(C)Cc1cccc(C(F)(F)F)c1 (stereo not drawn) | -13.6% |
| CS(=O)(=O)c1ccc(NC(=O)NC2(c3cccc(F)c3)CC2)cc1 | 2.93% |
| COCCN(C)C(=O)Nc1cc2c(cc1SC)OCCO2 | 4.69% |
| CC(CN1CCOCC1)NC(=O)N1CCN(S(C)(=O)=O)CC1 (stereo not drawn) | 0.243% |
| CCCn1cc(C(=O)NCCCC(N)=O)c2ccccc21 | 6.13% |
| Cc1noc(CNC(=O)NCCc2ccc(Cl)cc2)n1 | 6.93% |

| SMILES | cytotoxicity at 10 µM |
| --- | --- |
| CCc1cc(=O)[nH]c(-c2ccc(NC(C)CN3CCOCC3)nc2)n1 (stereo not drawn) | -145% |
| Cc1sc2ccccc2c1S(=O)(=O)NCCNC(=O)C(C)C | -0.238% |
| CC(C)CCOc1ccc(C(C)NC(=O)CSCC(N)=O)cc1 (stereo not drawn) | 10.5% |
| N#CC1COCCN1S(=O)(=O)c1ccc2ccccc2c1 (stereo not drawn) | 6.45% |
| CC(C)C(=O)NS(=O)(=O)CCc1ccccc1 | 0.67% |
| CC(C)NC(=O)N1CCC[C@H]1C(=O)NCCCc1cnn(C)c1 | 0.00333% |
| O=C(NCCOc1ccc(Cl)cn1)Nc1ccccn1 | 9.05% |
| CC(NC(=O)CNC(=O)OC(C)(C)C)c1ccc(Cl)s1 (stereo not drawn) | 2.99% |
| Cc1ccc(F)c(C(=O)NC2CCC(N3C(=O)CCC3=O)CC2)c1 (stereo not drawn) | -6% |
| Cc1nnc(NCC(c2ccco2)N2CCCC2)c(C#N)c1C (stereo not drawn) | -3.04% |
| Cc1cc(NC(=O)NCCc2cscn2)nn1C | 2.24% |
| CC(C)(C)S(=O)(=O)CCNC(=O)c1ccc2ccccc2c1 | 0.995% |
| CC(C)CCC(=O)Nc1ccc2oc(=O)n(CCN(C)C)c2c1 | -9.15% |
| NC(=O)CCn1ccc(NC(=O)c2ccc(OCC3CC3)cc2)n1 | 5.48% |
| N#Cc1ccnc(N2CCN(CC(O)c3ccc(F)cc3F)CC2)c1 (stereo not drawn) | -0.626% |
| O=C(c1csc(-c2ccco2)n1)N1CCN2CCCCC2C1 (stereo not drawn) | 5.6% |
| C=C(C)CN(CC)S(=O)(=O)c1ccccc1C#N | -17.1% |
| C[C@@H]1CN(c2ccc3c(Cl)ccnc3c2F)CC(C(N)=O)O1 (stereo partly drawn) | 4.11% |
| O=C(Cc1csc(N2CCNC2=O)n1)NC(c1ccccc1)C1CC1 (stereo not drawn) | -136% |
| O=C(CNC(=O)C1CC1)NCCOc1cccc(Cl)c1Cl | 5.04% |
| CN(C)c1ncc(CNS(=O)(=O)c2cc(F)ccc2Cl)n1C | 6.69% |
| Clc1nc2ccccn2c1CNCC1CN(C2CC2)CCO1 (stereo not drawn) | -3.06% |
| Cc1ccc(N2CCCC(N3CCN(CC(F)F)CC3)C2=O)cc1 (stereo not drawn) | 1.66% |

| SMILES | cytotoxicity at 10 µM |
| --- | --- |
| COc1cc(C(C#N)NC(=O)CC2=CCCCC2)cc(OC)c1OC (stereo not drawn) | 3.2% |
| CC(CNS(=O)(=O)CCCC#N)c1ccsc1 (stereo not drawn) | 3.02% |
| COc1ccc(C)c(NC(=O)NCc2cccc(N(C)C)n2)c1 | 6.13% |
| O=C(CNc1cccc(S(=O)(=O)C(F)F)c1)Nc1ccccc1 | -48.4% |
| CC(=O)c1ccc(CNC(=O)c2cc(C)nn2C)nc1C | 6.21% |
| CC(CN1CCOCC1)NC(=O)NCc1ccc(Cl)s1 (stereo not drawn) | 1.23% |
| CN1CCCCC1c1nc(Cc2cccc(F)c2)no1 (stereo not drawn) | -161% |
| O=C1N(CCc2ccccc2)CCCC12CCN(C(CO)CO)C2 (stereo not drawn) | -3.25% |
| CCOc1ncccc1Cn1cc(-c2cncnc2)nn1 | 2.38% |
| C[C@@H]1CN(C(=O)Cn2ccc3ncccc3c2=O)C[C@H](C)O1 | -5.64% |
| COc1ccccc1OCCCc1cccc(C#N)n1 | -5.62% |
| COCC(NC(=O)c1cnc(-c2ccncc2)nc1)c1ccnn1C (stereo not drawn) | -13.1% |
| CCNC(=O)[C@@H]1C[C@@H](N)CN1C(=O)c1cc2ccccc2[nH]1 | -9.6% |
| CNC(=O)[C@@H]1C[C@H](N)CN1Cc1cc2cc(C)cc(C)c2[nH]c1=O | -1.72% |
| Cc1nc(-c2cccc(C(=O)O)c2)c[nH]1 | -3.24% |
| CCC[C@@H]1CN(C(=O)CCc2ccco2)C[C@H]1NS(C)(=O)=O | -3.73% |
| COc1ccc(-n2ccnc2-c2cnc(N(C)C)nc2)cc1OC | -2.4% |
| CCn1ncnc1C(C)Nc1cc(C2CC2)ncn1 (stereo not drawn) | 2.33% |
| O=C(NCCCc1ccc(F)cc1)c1ccc(N2CCOCC2)cc1 | -4.45% |
| CSc1ncccc1C(=O)N1CCC2(CC1)OCCCC2O (stereo not drawn) | -7.16% |
| COc1ccccc1OCc1cc(C(=O)N2CC(O)C2)n[nH]1 | -1.02% |
| Cc1cccc(C(=O)NCc2ccc(CS(N)(=O)=O)cc2)n1 | -1.07% |
| COc1ncccc1NC(=O)N(Cc1ccc(C(N)=O)cc1)C1CC1 | 6.66% |

| SMILES | cytotoxicity at 10 µM |
| --- | --- |
| Cn1cc(CCN2CCOC(CNc3cccnn3)C2)cn1 (stereo not drawn) | 2.11% |
| c1cnnc(NCC2CN(CC3CCOCC3)CCO2)c1 (stereo not drawn) | 9.34% |
| CCc1nnc2n1CCN(CCC(=O)Nc1sccc1C#N)C2 | -23% |
| CC(C)(C)OC(=O)N1CCC(C(=O)NCCNc2ncccn2)CC1 | -10.3% |
| O=C(NCCNc1ncccn1)C1CCN(C(=O)N2CCCC2)CC1 | -6.11% |
| COc1ccccc1C(=O)N1CCOCC1c1c(C)n[nH]c1C (stereo not drawn) | -8.72% |
| CC(O)CN1CCC(CNCc2ccccc2F)CC1 (stereo not drawn) | -11.4% |
| Cc1noc(C2CCN(C(=O)c3ccc(C(F)(F)F)nc3)CC2)n1 | -6.16% |
| OC(CN1CCC(c2ccn[nH]2)CC1)c1cccc(C(F)(F)F)c1 (stereo not drawn) | -12.1% |
| Cc1cnn(CC2CCCN2C(=O)c2ccccc2-n2cnnn2)c1 (stereo not drawn) | -35.7% |
| Cc1cccc(-n2ncc(C(=O)NCC3CCS(=O)(=O)C3)c2C)c1 (stereo not drawn) | -20.3% |
| COCCCNC(=O)c1c(C)noc1C(C)C | -28.2% |
| CCOc1ncccc1CNC(=O)Nc1ccc(CC)cc1 | -23.7% |
| CS(=O)(=O)N1CCC(NC(=O)COc2cccc(Cl)c2)CC1 | -5.59% |
| O=C(CCOc1ccccc1Cl)N1CCN(c2cnccn2)CC1 | -29.2% |
| Cc1nnc(CN2CCN(C(C)c3nc(C4CC4)no3)CC2)o1 (stereo not drawn) | -10.3% |
| Cc1cc(CN2CCN(C(=O)c3sccc3C3CC3)CC2)no1 | -10% |
| CS(=O)(=O)N1CCN(CC(O)COc2ccc(Cl)cc2)CC1 (stereo not drawn) | -38.6% |
| CN(Cc1ccccc1)C(=O)CS(=O)(=O)Cc1ccc(Cl)c(Cl)c1 | 0.239% |
| O=c1n(CCSCc2ccccc2Br)nc2ccccn12 | -3.95% |
| Cc1ccc(NC2CCN(C(=O)c3ccc(Cl)o3)CC2)nn1 | -0.961% |
| CNc1nc(CNC(=O)Nc2ccccc2-c2noc(C)n2)cs1 | -6.56% |
| CC(C)c1nc(CN2CCCN(Cc3nnc(C4CC4)o3)CC2)no1 | -0.794% |

| SMILES | cytotoxicity at 10 µM |
| --- | --- |
| CC(NC(N)=O)C(=O)N1CCCN(Cc2nccn2C(C)C)CC1 (stereo not drawn) | 1.95% |
| CCn1cnnc1CNC(=O)c1cc(Cl)ccc1O | 2.17% |
| Cc1ccc(NC(=O)N2CCC(NC(=O)c3ccc(C)o3)CC2)cc1 | 0.385% |
| O=C(C1CCC1)N1CCC2(CCNCC2)C1 | -3.39% |
| N#CC1(C(=O)NCC2CCC3(CCNCC3)O2)CC1 (stereo not drawn) | -5.22% |
| Cc1ccc(CN2CCOCC3(CCN(Cc4cccs4)C3)C2)o1 (stereo not drawn) | -5.61% |
| CC(C)CN1CCC2(CC1)C(=O)Nc1ccc(C(=O)N(C)C)cc12 | -1.18% |
| O=C(c1cccnc1)N1CCCC2(CCN(c3ccsc3)C2=O)C1 (stereo not drawn) | -1.29% |
| Cc1nnc(N2CCCC3(CN(c4ccccn4)CCO3)C2)o1 (stereo not drawn) | -98.8% |
| c1ccc(OCC2CC3(CCN(c4ncccn4)CC3)CO2)nc1 (stereo not drawn) | 0.485% |
| CN(C)CCN1CCN(Cc2nccs2)Cc2cccnc21 | -1.08% |
| c1cncc(CN2CCC3(CC2)CC(c2cccnc2)CO3)c1 (stereo not drawn) | 0.851% |
| CC(C)CCN1CCc2cc(C(=O)N(C)C)c(NCC3CC3)nc2CC1 | 4.71% |
| Cc1oncc1C(=O)N[C@@H]1CN(c2ncccn2)C[C@@H]2CCCO[C@@H]21 | 6.21% |
| O=C(O)c1c(-c2cccnc2)ncc2c1CCN(Cc1ccccn1)C2 | -1.43% |
| CC(C)(C)c1n[nH]cc1CNCC1CCN(CC(F)(F)F)C1 (stereo not drawn) | 3.5% |
| O=C(NCC1COCc2c(-c3ccncc3)nnn2C1)[C@H]1CCCO1 (stereo partly drawn) | 1.9% |
| Cn1cc(N2CC3(CCN(Cc4cccs4)CC3)OCC2=O)cn1 | -8.13% |
| Cc1ccc(CN2CCC3(CC2)CCN(Cc2ccoc2)CC3)cc1 | 3.47% |
| O=C(c1ccoc1)N1CCO[C@]2(CCC[C@H]2COCc2cccnc2)C1 | 4.58% |
| COc1cccc(-n2cc3[nH]c(=O)n(C(C)C)n3c2=O)c1 | -7.32% |
